Results as given in ChEMBL document CHEMBL5058577, “EUbOPEN Chemogenomics Library 2 (Multiplex)” (2022).

System: U2OS
Experiment: Multiplex assay against U2OS
Type: toxicity, cell-based
Conditions: human
Outline: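 Imaging took place on a CQ1 microscope at 37°C and 5% CO2 once compound had been added to live cells stained at seeding with Hoechst33342, BioTracker Green Microtubule Cytoskeleton Dye, MitoTracker Red and Annexin V Alexa Fluor 680. CellPathfinder machine-learning gating classed cells as Hoechst high-intensity objects or normal cells, classed normal cells as having healthy, pyknosed or fragmented nuclei, and classed pyknosed cells as mitotic or apoptotic. Tubulin, mitochondrial-mass and membrane-permeability phenotypes are per cents of the healthy-nucleus cells.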

[1] = 12 h, 1 µM, compound concentration 1 uM, replicate 1
[2] = 12 h, 1 µM, compound concentration 1 uM, replicate 2
[3] = 12 h, 10 µM, compound concentration 10 uM, replicate 1
[4] = 12 h, 10 µM, compound concentration 10 uM, replicate 2
[5] = 24 h, 1 µM, compound concentration 1 uM, replicate 1
[6] = 24 h, 1 µM, compound concentration 1 uM, replicate 2
[7] = 24 h, 10 µM, compound concentration 10 uM, replicate 1
[8] = 24 h, 10 µM, compound concentration 10 uM, replicate 2
[9] = 48 h, 1 µM, compound concentration 1 uM, replicate 1
[10] = 48 h, 1 µM, compound concentration 1 uM, replicate 2
[11] = 48 h, 10 µM, compound concentration 10 uM, replicate 1
[12] = 48 h, 10 µM, compound concentration 10 uM, replicate 2

CC(/C=C1\SC(=S)N(CCCC(=O)Nc2ccc(C(=O)O)c(O)c2)C1=O)=C\c1ccccc1
Population Apoptotic (%) [1]: 94%
Population Fragmented Nuclei (%) [1]: 26%
Population Healthy Nuclei (%) [1]: 64%
Population Hoechst High Intensity Objects (%) [1]: 3%
Population Membrane Permeable-Phenotype (%) [1]: 4%
Population Mitochondria Different-Phenotype (%) [1]: 1%
Population Mitotic Cells (%) [1]: 5%
Population Normal (%) [1]: 96%
Population Pyknosed Nuclei (%) [1]: 8%
Population Tubulin-Different-Phenotype (%) [1]: 3%
Total Cell Count [1]: 205
Population Apoptotic (%) [2]: 100%
Population Fragmented Nuclei (%) [2]: 12%
Population Healthy Nuclei (%) [2]: 80%
Population Hoechst High Intensity Objects (%) [2]: 4%
Population Membrane Permeable-Phenotype (%) [2]: 3%
Population Mitochondria Different-Phenotype (%) [2]: 2%
Population Mitotic Cells (%) [2]: 0%
Population Normal (%) [2]: 95%
Population Pyknosed Nuclei (%) [2]: 7%
Population Tubulin-Different-Phenotype (%) [2]: 0%
Total Cell Count [2]: 133
Population Apoptotic (%) [3]: 91%
Population Fragmented Nuclei (%) [3]: 28%
Population Healthy Nuclei (%) [3]: 61%
Population Hoechst High Intensity Objects (%) [3]: 3%
Population Membrane Permeable-Phenotype (%) [3]: 12%
Population Mitochondria Different-Phenotype (%) [3]: 2%
Population Mitotic Cells (%) [3]: 8%
Population Normal (%) [3]: 96%
Population Pyknosed Nuclei (%) [3]: 9%
Population Tubulin-Different-Phenotype (%) [3]: 4%
Total Cell Count [3]: 241
Population Apoptotic (%) [4]: 72%
Population Fragmented Nuclei (%) [4]: 16%
Population Healthy Nuclei (%) [4]: 72%
Population Hoechst High Intensity Objects (%) [4]: 0%
Population Membrane Permeable-Phenotype (%) [4]: 4%
Population Mitochondria Different-Phenotype (%) [4]: 1%
Population Mitotic Cells (%) [4]: 27%
Population Normal (%) [4]: 100%
Population Pyknosed Nuclei (%) [4]: 10%
Population Tubulin-Different-Phenotype (%) [4]: 5%
Total Cell Count [4]: 101
Population Apoptotic (%) [5]: 83%
Population Fragmented Nuclei (%) [5]: 25%
Population Healthy Nuclei (%) [5]: 64%
Population Hoechst High Intensity Objects (%) [5]: 3%
Population Membrane Permeable-Phenotype (%) [5]: 4%
Population Mitochondria Different-Phenotype (%) [5]: 1%
Population Mitotic Cells (%) [5]: 16%
Population Normal (%) [5]: 96%
Population Pyknosed Nuclei (%) [5]: 10%
Population Tubulin-Different-Phenotype (%) [5]: 1%
Total Cell Count [5]: 247
Population Apoptotic (%) [6]: 94%
Population Fragmented Nuclei (%) [6]: 9%
Population Healthy Nuclei (%) [6]: 79%
Population Hoechst High Intensity Objects (%) [6]: 1%
Population Membrane Permeable-Phenotype (%) [6]: 10%
Population Mitotic Cells (%) [6]: 5%
Population Normal (%) [6]: 98%
Total Cell Count [6]: 177
Population Apoptotic (%) [7]: 88%
Population Fragmented Nuclei (%) [7]: 26%
Population Healthy Nuclei (%) [7]: 64%
Population Hoechst High Intensity Objects (%) [7]: 2%
Population Membrane Permeable-Phenotype (%) [7]: 7%
Population Mitochondria Different-Phenotype (%) [7]: 3%
Population Mitotic Cells (%) [7]: 11%
Population Normal (%) [7]: 97%
Population Pyknosed Nuclei (%) [7]: 8%
Population Tubulin-Different-Phenotype (%) [7]: 3%
Total Cell Count [7]: 298
Population Apoptotic (%) [8]: 53%
Population Fragmented Nuclei (%) [8]: 16%
Population Healthy Nuclei (%) [8]: 72%
Population Hoechst High Intensity Objects (%) [8]: 0%
Population Mitochondria Different-Phenotype (%) [8]: 6%
Population Mitotic Cells (%) [8]: 46%
Population Normal (%) [8]: 100%
Population Pyknosed Nuclei (%) [8]: 11%
Population Tubulin-Different-Phenotype (%) [8]: 6%
Total Cell Count [8]: 111
Population Apoptotic (%) [9]: 93%
Population Fragmented Nuclei (%) [9]: 16%
Population Healthy Nuclei (%) [9]: 74%
Population Hoechst High Intensity Objects (%) [9]: 2%
Population Membrane Permeable-Phenotype (%) [9]: 5%
Population Mitochondria Different-Phenotype (%) [9]: 1%
Population Mitotic Cells (%) [9]: 6%
Population Normal (%) [9]: 97%
Population Pyknosed Nuclei (%) [9]: 8%
Population Tubulin-Different-Phenotype (%) [9]: 1%
Total Cell Count [9]: 368
Population Apoptotic (%) [10]: 78%
Population Fragmented Nuclei (%) [10]: 11%
Population Healthy Nuclei (%) [10]: 79%
Population Hoechst High Intensity Objects (%) [10]: 3%
Population Membrane Permeable-Phenotype (%) [10]: 4%
Population Mitochondria Different-Phenotype (%) [10]: 3%
Population Mitotic Cells (%) [10]: 21%
Population Normal (%) [10]: 96%
Population Pyknosed Nuclei (%) [10]: 9%
Population Tubulin-Different-Phenotype (%) [10]: 2%
Total Cell Count [10]: 253
Population Apoptotic (%) [11]: 97%
Population Fragmented Nuclei (%) [11]: 19%
Population Healthy Nuclei (%) [11]: 68%
Population Hoechst High Intensity Objects (%) [11]: 2%
Population Membrane Permeable-Phenotype (%) [11]: 6%
Population Mitochondria Different-Phenotype (%) [11]: 2%
Population Mitotic Cells (%) [11]: 2%
Population Normal (%) [11]: 97%
Population Pyknosed Nuclei (%) [11]: 12%
Population Tubulin-Different-Phenotype (%) [11]: 4%
Total Cell Count [11]: 396
Population Apoptotic (%) [12]: 82%
Population Fragmented Nuclei (%) [12]: 16%
Population Healthy Nuclei (%) [12]: 73%
Population Hoechst High Intensity Objects (%) [12]: 1%
Population Membrane Permeable-Phenotype (%) [12]: 4%
Population Mitochondria Different-Phenotype (%) [12]: 1%
Population Mitotic Cells (%) [12]: 17%
Population Normal (%) [12]: 98%
Population Pyknosed Nuclei (%) [12]: 10%
Population Tubulin-Different-Phenotype (%) [12]: 0%
Total Cell Count [12]: 170
